# Rows were chosen to be rich in hits. Some 1.5% of all compounds tested hit in one or more screens of this group.
# PGC1a acetyl inh: PGC1a acetylation modulation, inhibitor mode; inhibition, % at 15.6 µM; U2OS PGC1a acetylation, AlphaScreen anti-acetyl-lysine; with virally co-expressed GCN5 acetyltransferase; actives 0.17% (n = 350,000); AID 651687;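 active = every replicate shows inhibition of at least 40%; inconclusive = mean inhibition at least 40% but some replicate below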
# MITF TRPM1 HTS: activators of MITF-driven TRPM1 promoter activity in SK-MEL-5 cells; SK-MEL-5 TRPM1-promoter luciferase, 24 h; % of positive control, neutral wells = 0; activation, % at 12.5 µM; actives 0.75% (n = 300,000); AID 588334;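 active = mean activation of at least 80% with every replicate also reaching 80%; inconclusive = mean reaches 80% but some replicate falls short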
# Wnt act: activators of Wnt/beta-catenin signaling; Wnt/beta-catenin reporter cell assay, activator, plate reader; activation, % at 9.35 µM; actives 1.2% (n = 300,000); AID 743398; in the data active = activation above about 30%, passing the limit was not always enough; inconclusive = no clear call, values can overlap the other calls
# Cneo AK release: causes C. neoformans cell lysis; adenylate kinase release luminescence, 4 h; normalised: neutral wells 0, clomiphene wells 100; lysis activity, % at 15 µM; actives 0.2% (n = 360,000); AID 651654;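 active = mean lysis activity across replicates of at least 80%, whatever share of replicates individually reach that level; inactive = mean lysis activity below 80%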
#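 read-out = cell lysis signal | test system = log-phase Cryptococcus neoformans yeast cells | input = cells at 5 × 10^6 per mL | medium = fresh YPD growth medium | signal = luminescent adenylate kinase detection reagent | timing = 4 h at 37 °C static, read 1 h later | dosing = single dose | controls = Clomiphene as positive lysis control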
# A number is an active result; - = inactive; ? = inconclusive; . = not tested or not shown; ! = not confirmed by another sample.
SMILES,PGC1a acetyl inh,MITF TRPM1 HTS,Wnt act,Cneo AK release
O=C(Nc1ccc(-c2nc3ccccc3o2)cc1)c1cccnc1,-,-,42,-
Cc1cc2ncc(-c3ccccc3)nc2cc1C,-,-,44.8,-
O=C(O)CSc1nnc(COc2ccc(Br)cc2)n1-c1ccccc1,-,-,-,-
COc1cc(CN2CC3(CCN(C(C)=O)CC3)c3c([nH]c4cc(OC)ccc34)[C@H]2CO)cc(OC)c1,-,.,.,.
CC(=O)N1[C@@H](CO)[C@@H](c2ccccc2)C12CN(C(=O)c1ccc3c(c1)OCO3)C2,-,.,.,.
O=C(N/N=C/c1cn(-c2ccccc2)nc1-c1cc2ccccc2o1)c1cccnc1,.,-,73.3,.
CCc1cc2cc(C(=O)Nc3ccccc3F)sc2s1,-,-,-,-
O=C(N[C@H]1C=C[C@H](CC(=O)N2CCc3ccccc3C2)O[C@@H]1CO)C1CCOCC1,-,.,.,.
C[C@H](NC(=O)C[C@H]1CC[C@H](NC(=O)C2CCOCC2)[C@H](CO)O1)c1ccccc1,-,.,.,-
CN(C)C(=O)C[C@@H]1CC[C@H]2[C@@H](COC[C@@H](O)CN2CC2CC2)O1,-,.,.,-
O=C(CCl)c1ccc2[nH]c(=O)oc2c1,-,-,36,-
c1ccc(-c2nnc(-c3ccccc3)nn2)cc1,-,.,50.3,-
CCCCOc1ccc(-c2ncc(Cl)cn2)cc1,-,105.1,-,-
CC(C)COc1ccc(C(=O)Nc2ccccc2[N+](=O)[O-])cc1,.,-,80,.
Cc1cc(=O)oc2cc(OCc3c(F)cccc3Cl)ccc12,.,.,42.1,.
O=C(NNc1c2ccccc2nc2ccccc12)c1cccc(O)c1,.,-,.,.
Nc1ccc(C(=O)N/N=C/c2ccccc2)cc1,-,84.3,-,-
Cc1cccc(C2(c3cccc(C)c3)CC2C(=O)NCC2CCCO2)c1 (configuration not stated),.,-,-,-
COc1ccc2cc(C3=CCCCC3)ncc2c1,-,-,42,-
COc1cc2ccccc2cc1C(=O)NC1CCCC1,-,-,-,-
CC(C)CC(=O)Nc1ccc2nn(-c3ccccc3)nc2c1,.,99,?,.
C[C@H]1CN([C@@H](C)CO)C(=O)c2cc(NC(=O)Nc3ccccc3)ccc2O[C@@H]1CN(C)S(C)(=O)=O,-,.,.,-
COc1ccc(N=C2S/C(=C\c3ccc(OCC(=O)O)cc3)C(=O)N2CCc2c[nH]c3ccccc23)cc1,-,-,-,.
CCC(=O)N(C)C[C@@H]1Oc2cc(C#CC(C)(C)O)ccc2S(=O)(=O)N([C@H](C)CO)C[C@H]1C,-,.,.,103
C[C@H](CO)N1C[C@H](C)[C@@H](CN(C)Cc2ccccn2)Oc2ncc(C#Cc3cccc(F)c3)cc2C1=O,-,.,.,-
SMILES,PGC1a acetyl inh,MITF TRPM1 HTS,Wnt act,Cneo AK release
Clc1ccc(-c2cnc3ccccc3n2)cc1,.,-,.,.
O=C(c1ccccc1)c1cnc(Nc2ccccc2Cl)s1,-,97.7,.,-
COc1ccccc1N1CCN(/N=C/c2cccc(OC)c2O)CC1,-,-,44,.
CCOC(=O)C1(Cc2cccc(OC)c2)CCCN(C(=O)c2ccc(OC)o2)C1 (configuration not stated),-,88,?,-
O=C(Nc1ccc(CN2CCOCC2)cc1)c1ccc(F)cc1,54,-,-,-
O=C(CCN1CCCCC1)NCC[C@@H]1CC[C@H](NC(=O)C2CCCC2)[C@@H](CO)O1,-,.,.,-
Cc1nc(N)sc1C(=O)N/N=C/c1ccccc1[N+](=O)[O-],-,.,-,-
CC(=O)c1ccc(NC(=O)c2cccc(NC(=O)c3ccccc3)c2)cc1,-,.,-,-
COc1ccc2c3c([nH]c2c1)[C@@H](CO)N(C(C)=O)CC31CN(C(=O)c2ccc3c(c2)OCO3)C1,-,.,.,.
CC(C)C[C@@H]1NC(=O)[C@H](Cc2ccccc2)N(C)C(=O)[C@H](C)NC(=O)c2ccccc2NC(=O)[C@H](Cc2ccc(O)cc2)N(C)C1=O,-,-,-,-
C[C@@H]1CN([C@@H](C)CO)C(=O)c2cc(NC(=O)C3CCCCC3)ccc2O[C@@H](C)CCCCO[C@H]1CN(C)S(C)(=O)=O,-,.,.,.
CCCN(C)C[C@H]1OCCCC[C@H](C)Oc2ccc(NC(=O)Cc3ccccc3)cc2C(=O)N([C@@H](C)CO)C[C@H]1C,-,.,.,-
CCCC#Cc1ccc2c(c1)O[C@@H](CN(C)C(=O)C1CCCCC1)[C@@H](C)CN([C@@H](C)CO)S2(=O)=O,-,.,.,.
Clc1ccc(C=NN2CCCCCC2)cc1,-,-,?,.
CO[C@@H]1CN(C)C(=O)c2ccc(NC(=O)Nc3ccccc3)cc2OC[C@@H](C)N(C(=O)Nc2c(C)noc2C)C[C@H]1C,-,.,.,-
O=S(=O)(Cc1cc(-c2ccccc2Cl)no1)c1ccccc1,-,89.9,-,-
CNC[C@@H](Cc1ccccc1)NC[C@@H](CC1CCCCC1)NCCCc1ccccc1,-,-,-,-
CO[C@H]1CN(C)C(=O)c2cc(NC(=O)C3CC3)ccc2OC[C@@H](C)N(C(C)=O)C[C@@H]1C,-,.,.,-
CC(C)(C)c1ccc(C(=O)Nc2ccc(Cl)cc2)cc1,.,99,-,.
Cc1ccccc1OCC(=O)O/N=C(\N)Cc1cccs1,-,-,.,-
Clc1ccc(Nc2nc(-c3ccncc3)cs2)cc1,-,-,.,-
C[C@H]1CN([C@@H](C)CO)C(=O)Cc2cc(NC(=O)CCCCCC(=O)Nc3ccccc3N)ccc2O[C@H]1CN(C)C(=O)Nc1ccccc1,-,.,.,94
CCNC(=O)C[C@@H]1CC[C@H]2[C@H](COc3ccc(NC(=O)c4ccccc4Cl)cc3C(=O)N2C)O1,-,.,.,-
COc1ccccc1S(=O)(=O)N[C@H]1C=C[C@@H](CC(=O)N2CCCCC2)O[C@H]1CO,-,.,.,-
Cc1ccc(C(=O)Nc2cc3c(oc2=O)CCCC3=O)cc1,.,.,34.1,.
SMILES,PGC1a acetyl inh,MITF TRPM1 HTS,Wnt act,Cneo AK release
CCOC(=O)CSc1ccc(-c2nc3ccccc3[nH]2)cn1,-,-,-,-
CNc1nc(-c2ccc([N+](=O)[O-])cc2)cs1,-,90,-,-
COc1ccc(-c2nn(-c3ccccc3)cc2N)cc1,-,-,59.3,.
O=C(C[C@@H]1CC[C@H](NC(=O)c2ccccc2)[C@H](CO)O1)NCCc1ccncc1,-,.,.,-
Cc1ccc(N/C=C2/Sc3ccccc3NC2=O)cc1,.,-,37.3,-
C=CCn1c(-c2cc(-c3ccccc3)sc2N)n[nH]c1=S,-,.,41.0,-
CCNC(=S)Nc1ccc2c(c1)oc1ccccc12,.,?,38,-
Nc1[nH]n(-c2ccccc2)c(=O)c1N=Nc1ccccc1,-,-,55,-
Cc1nn(-c2ccccc2)c(/N=C/c2ccc(O)cc2)c1-c1ccccc1,-,83.4,.,-
O=C(N/N=C/C(Cl)=C\c1ccccc1)c1cccs1,.,.,39,-
O=c1nc2sc3ccccc3n2c(=O)n1-c1ccc(Cl)cc1,.,114.4,-,-
COc1ccccc1Nc1nc(C)cs1,-,89!,-,-
CCNC(=O)Nc1ccc2c(c1)C(=O)N(C)[C@@H]1CC[C@H](CC(=O)N[C@@H](C)c3ccccc3)O[C@@H]1CO2,.,.,.,193
